The values below come from ChEMBL document CHEMBL1137504, “Effect of indole ethyl isothiocyanates on proliferation, apoptosis, and MAPK signaling in neuroblastoma cell lines” (Bioorg Med Chem Lett, 2007).

Calls of active or inactive are those of the source. The calls are words filed in the database; no cut-off is given here.

The subject of one data set is SK-N-SH. The data set is described as follows: Cytotoxicity against human SK-N-SH cells after 48 hrs. It is filed as functional, cell-based. In short, it runs like this: (§1)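 Cells were seeded at 5 × 10^5 per T75 flask and grown to about 80% confluency. Lines were NB (IMR-32, SH-SY5Y, SMS-KCNR, SK-N-SH) or primary human lung fibroblasts (LF1, passage 10). Cells were exposed to 2.5–40 μM drug for 48 hrs and viability was read by MTS. Triplicates were run, and values are mean ± SD of a representative experiment as % viability of untreated cells.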

For data set [1], the target named is RAC-alpha serine/threonine-protein kinase (Homo sapiens) (UniProt P31749). Nature of the data set: Inhibition of AKT in SMS-KCNR cells after 36 hrs by Western blotting. The format is cell-based. In outline:
(§2)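 SMS-KCNR cells at about 80% confluency were treated with 3 μM drug for the indicated times, then lysed in NP-40 buffer with protease and phosphatase inhibitors. Lysates (50 μg protein per lane) were run on 12% SDS-PAGE and blotted to PVDF. Blots were blocked in 5% milk and probed overnight at 4 °C with 1:1000 primary antibodies in 5% BSA. Targets were phospho and total JNK, p38 and Akt, pro and active caspase-3, -8 and -9, and cleaved PARP-1, with β-actin as loading control.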

For data set [2], the system named is SMS-KCNR. Nature of the data set: Cytotoxicity against SMS-KCNR cells after 48 hrs by MTS assay. The format is functional, cell-based. Conditions: Homo sapiens. In outline: as §1
The test system of the next data set is IMR-32. The data set is described as follows: Cytotoxicity against IMR32 cells after 48 hrs by MTS assay. The format is functional, cell-based. The conditions noted are these: Homo sapiens. In outline: as §1
A general note: Tetrazolium assays rely on reduction of a dye to a coloured formazan, in cell work by metabolically active cells.

The next data set concerns SH-SY5Y. Nature of the data set: Cytotoxicity against SH-SY5Y cells after 48 hrs by MTS assay. The format is functional, cell-based. The conditions noted are these: Homo sapiens. In short, it runs like this: as §1
Data set [3] can be described thus: Cytotoxicity against lung fibroblast cells after 48 hrs by MTS assay. It is filed as cell-based. The conditions noted are these: human. In short, it runs like this:
as §1

Data set [4] addresses MAP kinase p38 (Homo sapiens) (UniProt O15264+Q15759+Q16539+P53778). The data set is described as follows: Effect on p38 activation in SMS-KCNR cells after 1 hr by Western blotting. The format is cell-based. In short, it runs like this:
as §2

Data set [5] concerns SMS-KCNR. Nature of the data set: Effect on JNK activation in SMS-KCNR cells after 1 hr by Western blotting. It is filed as cell-based. Conditions: Homo sapiens. In short, it runs like this: as §2
Data set [6] concerns SMS-KCNR. The data set is described as follows: Induction of apoptosis in SMS-KCNR cells assessed as increase in caspase 3 activation by Western blotting. It is filed as functional, cell-based. The conditions noted are these: Homo sapiens. In outline: as §2
Background: A western blot detects proteins with antibodies after separation by electrophoresis.

The test system of data set [7] is SMS-KCNR. Nature of the data set: Induction of apoptosis in SMS-KCNR cells assessed as increase in caspase 8 activation by Western blotting. It is filed as functional, cell-based. Conditions: Homo sapiens. In outline:
as §2

The test system of data set [8] is SMS-KCNR. Nature of the data set: Induction of apoptosis in SMS-KCNR cells assessed as increase in caspase 9 activation by Western blotting. The format is functional, cell-based. Conditions: Homo sapiens. In short, it runs like this: as §2
Data set [9] deals with SMS-KCNR. Nature of the data set: Induction of apoptosis in SMS-KCNR cells assessed as increase in PARP1 activation by Western blotting. The format is functional, cell-based. The conditions noted are these: Homo sapiens. In outline:
as §2

For data set [10], the system named is SMS-KCNR. The data set is described as follows: Inhibition of cell proliferation of SMS-KCNR cells […] after 48 hrs by BrdU assay. Conditions: Homo sapiens. It is filed as functional, cell-based. In short, it runs like this: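 SMS-KCNR cells were plated at 5 × 10^3 per well, attached overnight, and treated with 300 nM–5 μM drug for 48 hrs. BrdU (10 μM final) was added for a further 6 hrs. Fixed cells were incubated with anti-BrdU–peroxidase for 2 hrs at 37 °C, developed with TMB, stopped with sulfuric acid, and read at 450 nm after blank subtraction. Triplicates were run, expressed as % of untreated absorbance.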
A general note: Incorporation of labelled thymidine or its analogues reports DNA synthesis.

Data set [11] in a line: Cell cycle arrest in SMS-KCNR cells by accumulation at G0/G1 phase at 3 uM after 12 hrs by flow cytometry. The format is functional, cell-based. The conditions noted are these: Homo sapiens. In outline: (§3)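 Cells were plated in 100 mm dishes at 7.5 × 10^5 per dish, left to attach overnight, then exposed to 3.0 μM drug for 12 or 24 hrs. Floating and scraped adherent cells were pooled and fixed in ice-cold 70% ethanol for 30 min. They were stained with 50 μg/mL propidium iodide plus 100 μg/mL RNase, 30 min at 37 °C in the dark. Flow cytometry read 10,000 gated single-cell events per sample. Results are given as % of cells per sub-population, with sub-G0/G1 taken as apoptotic.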

Data set [12] in a line: Cell cycle arrest in SMS-KCNR cells by accumulation at S phase at 3 uM after 12 hrs by flow cytometry. The conditions noted are these: Homo sapiens. The format is functional, cell-based. In short, it runs like this:
as §3

Data set [13] is described as follows: Cell cycle arrest in SMS-KCNR cells by accumulation at G2/M phase at 3 uM after 12 hrs by flow cytometry. The format is functional, cell-based. The conditions noted are these: Homo sapiens. In short, it runs like this: as §3
Data set [14] is described as follows: Induction of apoptosis in SMS-KCNR cells at 3 uM after 12 hrs by flow cytometry. It is filed as functional, Homo sapiens. In outline:
as §3

Data set [15] can be described thus: Cell cycle arrest in SMS-KCNR cells by accumulation at G0/G1 phase at 3 uM after 24 hrs by flow cytometry. It is filed as functional, cell-based. The conditions noted are these: Homo sapiens. In short, it runs like this:
as §3

Data set [16] in a line: Cell cycle arrest in SMS-KCNR cells by accumulation at S phase at 3 uM after 24 hrs by flow cytometry. The format is functional, cell-based. Conditions: Homo sapiens. In outline:
as §3

The nature of data set [17]: Cell cycle arrest in SMS-KCNR cells by accumulation at G2/M phase at 3 uM after 24 hrs by flow cytometry. The conditions noted are these: Homo sapiens. It is filed as functional, cell-based. In short, it runs like this: as §3
The nature of data set [18]: Induction of apoptosis in SMS-KCNR cells at 3 uM after 24 hrs by flow cytometry. The format is functional, Homo sapiens. In short, it runs like this: as §3
Data set [19] has as its system SMS-KCNR. The data set is described as follows: Cytotoxicity against SMS-KCNR cells at 2.5 uM to 5.0 uM after 48 hrs by MTS assay. It is filed as functional, cell-based. The conditions noted are these: Homo sapiens. In outline:
as §1

Data set [20] concerns SMS-KCNR. The data set is described as follows: Reduction of SMS-KCNR cell viability at 5 uM after 48 hrs in presence of Z-VAD-FM. It is filed as functional, cell-based. Conditions: Homo sapiens. In short, it runs like this:
(§4)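 SMS-KCNR cells were pre-incubated for 2 hrs with 40 μM caspase inhibitor (Z-VAD-FM, Z-DEVD-FMK, Z-IETD-FMK or Z-LEHD-FMK). Drug was then added at 5.0 μM for 48 hrs and viability measured. Triplicates were run, and values are mean ± SD of a representative experiment as % viability of untreated cells.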

Data set [21] concerns SMS-KCNR. Nature of the data set: Reduction of SMS-KCNR cell viability at 5 uM after 48 hrs in presence of Z-DEVD-FMK. The format is functional, cell-based. The conditions noted are these: Homo sapiens. In outline: as §4
The subject of data set [22] is SMS-KCNR. The data set is described as follows: Reduction of SMS-KCNR cell viability at 5 uM after 48 hrs in presence of Z-IETD-FMK. It is filed as functional, cell-based. The conditions noted are these: Homo sapiens. In short, it runs like this: as §4
The test system of data set [23] is SMS-KCNR. The data set is described as follows: Reduction of SMS-KCNR cell viability at 5 uM after 48 hrs in presence of Z-LEHD-FMK. The format is functional, cell-based. Conditions: Homo sapiens. In short, it runs like this:
as §4

Sequence of RAC-alpha serine/threonine-protein kinase (Homo sapiens) (P31749 whole entry): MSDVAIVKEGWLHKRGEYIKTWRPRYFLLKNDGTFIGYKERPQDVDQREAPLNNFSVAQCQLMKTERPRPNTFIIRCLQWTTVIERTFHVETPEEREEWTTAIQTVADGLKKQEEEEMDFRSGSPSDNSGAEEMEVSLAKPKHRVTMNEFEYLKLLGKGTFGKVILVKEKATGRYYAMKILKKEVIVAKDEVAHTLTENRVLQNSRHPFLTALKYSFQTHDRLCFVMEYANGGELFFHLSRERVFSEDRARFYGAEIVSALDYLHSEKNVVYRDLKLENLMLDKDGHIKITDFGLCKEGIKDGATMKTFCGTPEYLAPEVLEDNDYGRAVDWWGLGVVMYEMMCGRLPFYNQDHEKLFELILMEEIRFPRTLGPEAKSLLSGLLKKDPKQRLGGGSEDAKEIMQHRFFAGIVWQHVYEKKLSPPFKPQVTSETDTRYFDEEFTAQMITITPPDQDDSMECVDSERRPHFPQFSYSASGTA

Consider `Cc1cccc2c(CCN=C=S)c[nH]c12`, for which, in the data set with SK-N-SH, the IC50 (commonly the point on the concentration scale where inhibition reaches its midpoint) is less than 2.5 µM. The result (in data set [1]; in data set [4]; in the data set with SMS-KCNR [5]; in the data set with SMS-KCNR [6]; in the data set with SMS-KCNR [7]; with SMS-KCNR [8]) was Active. The outcome in the data set on SMS-KCNR [9], in the data set on SMS-KCNR [10], with SMS-KCNR [19], with SMS-KCNR [20], with SMS-KCNR [21] and in the data set on SMS-KCNR [22] was Active. Also, in the data set on SMS-KCNR [23], the result was Active. For the same compound, the Activity result is “Dose-dependent effect” with SMS-KCNR [2]; “Dose-dependent effect” with IMR-32; “Dose-dependent effect” in the data set with SH-SY5Y; “Not Active” in [3]; 66.4% in data set [11]; 7.3% in data set [12]. In addition, the Activity in data set [13] stood at 26.3%; in data set [14], 19.7%; in [15], 68.9%; in data set [16] it was 6.5%; in data set [17], 24.5%; in data set [18], 18.8%.
The compound `S=C=NCCc1c[nH]c2ccc(OCc3ccccc3)cc12` showed a 50% inhibitory concentration (IC50) in the data set with SK-N-SH of less than 2.5 µM. Further, the Activity entry in the data set on SMS-KCNR [2], with IMR-32 and with SH-SY5Y was “Dose-dependent effect” in each case.
